Compound activity: PubChem BioAssay, several laboratories
Rev-RRE block = inhibitors of HIV-1 Rev-RRE RNA interaction | hit rate 0.79% among 97,000 | Rev peptide-RRE RNA binding, FRET | inhibition, % at 8 µM;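 active = inhibition above the screen-wide mean plus 3 SD, cut at about 35% in these data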
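Assay system: labelled RRE RNA duplex and labelled Rev peptide / Medium: HEPES pH 7.5 salt buffer with EDTA / Reagent: labelled Rev peptide / Schedule: 5 + 15 min at 25 °C / Signal: FRET, excitation 480 nm, emission 540 nm donor and 671 nm acceptor / Benchmarks: DMSO and neomycin B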
hDAT+cocaine = modulates human dopamine transporter uptake under cocaine | B-score at 10 µM | Q01959 | LLC-PK1 hDAT cells, [14C]-dopamine uptake with cocaine IC80; actives deviate in either direction | hit rate 1.3% among 110,000;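 active = Z score or B-score, a plate-position-corrected score, falls beyond the plate's 99.7% confidence bounds, in either direction; inactive = both scores lie inside the 99.7% bounds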
EphB4 antag = EphB4-ephrin-B2 interaction antagonism. P54760. EphB4 LBD / TNYL-RAW-Alexa532 peptide, fluorescence polarization. inhibition, % at 7 µM. hit rate 0.15% among 97,000;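 active = inhibition above the screen-wide mean inhibition plus 3 SD, cut at about 15% in these data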
Cav3 T inh = inhibitors of human Cav3.2 T-type calcium channel; O95180; Cav3.2-expressing cells, Fluo-4 calcium fluorescence FDSS; stronger effect = lower value; B-score at 10 µM; hit rate 4% among 100,000; AID 449739;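 active = single-dose well whose peak fluorescence ratio is a statistical outlier from its plate by either plate-standardised score or position-corrected B-score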
A number is an active result; - = inactive; . = no result shown; [ ] = remark or other dose. Sampled rows, rich in hits. Any-hit rate of the full collection: about 5.4%.

SMILES	Rev-RRE block	hDAT+cocaine	EphB4 antag	Cav3 T inh
NNC(=O)CN1C(c2ccc(Cl)cc2)=Nc2ccc(Br)cc2C1c1ccccc1 (stereo unspecified)	-	-	-	-9.88
COc1ccc(NC(=O)N2CCCC(c3nc(-c4ccc(C(C)C)cc4)no3)C2)cc1 (stereo unspecified)	-	-	-	-
O=C(/C(=C/c1ccccc1)c1ccccc1)N1CCCCC1	-	-	-	-
Cn1c(=O)c(C(=O)CSc2nncs2)c(N)n(Cc2ccccc2)c1=O	-	-	-	-
Cc1ccc(C)c(N2CCN(C(=O)CN(C)S(=O)(=O)c3cnc[nH]3)CC2)c1	-	-	-	-
N#CCCn1ccc(NC(=O)c2ccc(Cl)cc2)n1	-	-	-	-
O=C(CSc1nc2ccccc2o1)Nc1ccc(Cl)cc1	-	-	-	-
O=S(=O)(/N=C(/Nc1cccc2ccccc12)c1ccccc1)c1cccs1	-	-	-	-4.6
COC(=O)c1ccc2c(c1)C(C)(C)C(/C=C/c1ccccc1O)=[N+]2C	78.6[fluorescence artefact?]	-3.58	-	-3.68
O=C(CCCN1C(=O)c2ccccc2C1=O)NC1CCCCCC1	-	-	-	-
Cn1cccc1Cc1nnc(SCC(=O)N2CCc3ccccc32)n1-c1ccc(F)cc1	.	-	.	-
Cc1csc(NC(=O)C2CCCN(S(=O)(=O)c3ccc(Br)s3)C2)n1 (stereo unspecified)	-	-	-	.
COc1ccc(OC)c(C2C(C(=O)Nc3cccnc3)=C(C)NC3=C2C(=O)CCC3)c1 (stereo unspecified)	-	-	-	-
Cc1[nH]n2c(=O)c3c(nc2c1-c1ccc(Cl)cc1)CCC3	.	-2.74	.	-
CCCCNC(=O)C(c1ccc(-c2ccccc2)cc1)N(CCN1CCOCC1)C(=O)CCCCCN1C(=O)NC(c2ccc([N+](=O)[O-])cc2)C(C(=O)OCc2ccccc2)=C1C (stereo unspecified)	.	-	.	-
CC(C)N(C(=O)COc1ccc(Br)cc1Cl)C(C)C	-	-	-	-5.55
Cc1ccc(Cn2ncc3c(N4CCN(Cc5ccc(Cl)cc5)CC4)ncnc32)cc1	-	.	-	.
CCOc1ccc(C(=O)N2CCSC2=S)cc1	-	-	-	-
O=C(Nc1ncc(Br)s1)C(Cc1ccccc1)n1cccc1 (stereo unspecified)	-	-	-	-4.48
O=C1S/C(=C\c2ccc(N3CCOCC3)o2)C(=O)N1Cc1c(F)cccc1Cl	121[fluorescence artefact?]	-	-	-5.7
O=C(N[C@@H](Cc1ccccc1)C(=O)OCc1ccccc1)c1nc[nH]c1C(=O)N1CCc2ccccc2C1	.	-	.	-
CC(C)C(=O)Nc1cccc(NC(=S)NC(=O)c2ccc([N+](=O)[O-])cc2)c1	-	-	-	-4
COc1ccc(OC)c(C(=O)c2ccc(C(=O)N3CCCCC3)cc2)c1	-	-	-	-
CCC(=O)OCc1c(C(F)(F)F)nn(C)c1Sc1ccc(Cl)cc1	-	-	-	-
CCc1ccc(C(C)NC(=O)c2ccc(F)cc2)cc1 (stereo unspecified)	-	-	-	-4.1
SMILES	Rev-RRE block	hDAT+cocaine	EphB4 antag	Cav3 T inh
Cc1onc(-c2ccccc2Cl)c1C(=O)Nc1ccc(F)c(F)c1	-	-	-	-4.1
CCC(NC(=O)Nc1nnc(C(F)(F)F)s1)(C(F)(F)F)C(F)(F)F	-	-3.34	-	-7.81
Cc1nnc(SCc2ccc3c(c2)OCO3)s1	-	-	-	-
O=C1CC(c2ccc(F)cc2)CC(O)=C1C=NCCN1CCN(C(=O)Nc2ccccc2)CC1 (stereo unspecified)	-	-	-	-4.2
Cc1cccc(-c2nc(CS(=O)CC(=O)NCCCSC3CCCCC3)c(C)o2)c1 (stereo unspecified)	-	-	-	-7.1
COc1ccc(NC(=O)c2ccccc2NC(=O)C2CCCO2)cc1 (stereo unspecified)	-	-9	-	-
CN(C)CCCN1c2ccc([N+](=O)[O-])cc2CCc2cc([N+](=O)[O-])ccc21	.	-	.	-
CCOC(=O)c1c(NC(=O)CSc2nnc(-c3ccncc3)n2Cc2ccco2)sc(C)c1C	-	-	-	-
O=C(CCCn1c(=S)[nH]c2cc3c(cc2c1=O)OCO3)N1CCN(c2ccc(Cl)cc2)CC1	-	-	-	-7.7
c1ccc(-c2ncnc3cc4n(c23)CCC4)cc1	-	-	-	-
O=C(Nc1ccc(S(=O)(=O)N2CCCCCC2)cc1)c1ccc(Br)o1	-	-	-	-3.15
CCOC(=O)CC1C(=O)NCCN1C(=O)c1cccc(C(F)(F)F)c1 (stereo unspecified)	-	-	-	-
CC(C)OC(=O)c1c(NS(=O)(=O)c2ccccc2)sc2c1CCCC2	-	-	-	-7.99
S=C(Nc1cccc(Cl)c1)NC1CCCCC1	-	-	-	-4.1
CC(C)(C)OC(=O)N1CCC[C@H]1c1nnc(SCc2c(Cl)cccc2Cl)o1	-	-	-	-6.8
O=C(Cc1c(F)cccc1Cl)c1ccc(O)cc1O	-	-	-	-
Cc1cc2cc(CN(Cc3ccc4c(c3)OCO4)C(=O)c3ccco3)c(=O)[nH]c2cc1C	-	-	-	-6.3
Cc1ccc(-c2nc3cccnc3o2)cc1NC(=O)COc1ccc(C(C)(C)C)cc1	-	-	82[fluorescence artefact?]	-
O=C(CCSc1nc(-c2ccco2)cc(C(F)(F)F)n1)N1CCN(c2ccccn2)CC1	-	-	-	-5.5
O=C(O)/C(=C\c1ccco1)NC(=O)c1cccc2ccccc12	-	-	17	-
CCCC(=O)Nc1c2c(nn1-c1ccc(C)cc1C)CSC2	-	-	-	-
COc1ccccc1C(=O)OCc1c(F)cccc1Cl	-	-	-	-1.9
CCOC(=O)C1=C(C)NC(=O)NC1c1ccc(Br)s1 (stereo unspecified)	-	-	-	-
Cc1ccc(N/C(SCc2ccccc2C)=C(/C#N)C(=O)NCc2ccco2)cc1C	-	-	-	-5.3
Cc1ccc(CN(CC(=O)N/N=C/c2ccccc2[N+](=O)[O-])S(=O)(=O)c2ccc(C)cc2)cc1	-	-	-	-4
SMILES	Rev-RRE block	hDAT+cocaine	EphB4 antag	Cav3 T inh
O=C(OCc1ccc(Cl)cc1)c1ccccc1C(=O)c1ccccc1	-	-	-	.
CC(C)N(Cc1nc(-c2ccc(Cl)cc2)no1)C(=O)CCCN1C(=O)c2ccccc2C1=O	-	-	-	-5
O=C1c2ccccc2S(=O)(=O)N1CCOc1ccc(F)cc1	-	-	-	-
COc1ccc(S(=O)(=O)N2CCCCCC2)cc1	-	-	-	-
COC(=O)C1(Cc2ccc(O)cc2)OC(=O)C(O)=C1c1ccc(O)cc1 (stereo unspecified)	.	-	.	-
N#CC1=C(N)SC(C(=O)c2ccccc2)C1c1cccs1 (stereo unspecified)	-	-	-	-
CC1(C)NC(C)(C)c2nonc2/C1=N\O	.	2.8	.	-
CCCCC(CC)Cn1c(N)c(C#N)c2nc3ccccc3nc21 (stereo unspecified)	-	-	-	-
O=C1CN2C(=Nc3ccc(Cl)cc3C2c2ccccc2)CN1 (stereo unspecified)	.	-	.	-
O=C(Nc1cccc(Cl)c1)N(Cc1nc2ccccc2c(=O)[nH]1)C1CCCC1	-	-	-	-6.03
O=C(Nc1ccc(S(=O)(=O)NCc2ccccc2)cc1)c1ccc(Br)o1	-	-	-	-
CCOn1c(=O)c(C)[n+]([O-])c2ccccc21	-	-	-	-
